High-throughput results: PubChem, several laboratories
NF-kB neuron act: activators of NF-kB expression in neurons, primary screen, cell-based, HTS. human neuronal cells, NF-kB reporter expression; active compounds read high. fold change at 12.5 µM. AID 1239, 2008. 190,000 compounds, 1.6% hits; in the data active = fold change above about 3.3
APP 5'UTR act: activators of APP 5'UTR luciferase reporter, primary screen, SH-SY5Y cells. SH-SY5Y APP 5'UTR luciferase reporter, luminescence; zero percent = DMSO vehicle wells. activation, % at 2 µM. 190,000 compounds, 1% hits;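 active = activation above a set limit, based on mean plus 3 SD of controls, cut at about 140% in these data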
STAT1 act: STAT1 signaling activators, primary screen, cell-based, HTS, luciferase reporter. NIH 3T3 STAT1-luciferase reporter, IFN-gamma, luminescence; 100% = IFN-gamma alone, no compound. activation (% of control), % at 5.5 µM. 200,000 compounds, 2.6% hits. AID 932, 2007;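 active = activation above the screen-wide mean activation plus 3 SD, cut at about 130% in these data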;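 also: raw ratio to IFN-gamma control signal so 100% means no change and 0% no light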
PERK inhibitor: block of dimerizer-induced PERK translation repression, primary screen, PERK inhibitor project, CHO PERK-DD cells, SEAP luminescence, HTS | inhibition, % at 5.6 µM | 220,000 compounds, 0.17% hits | Eukaryotic translation initiation factor 2-alpha kinase 3 (Homo sapiens), Q9NZJ5 | CHO PERK-DD fusion, SEAP luminescence translation reporter | AID 1416, 2008;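 active = inhibition above the mean inhibition of all tested compounds plus 3 SD, set separately per screening campaign, cut at about 2.9% in these data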;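 also: PERK kinase domain activated by AP20187 dimerizer at 100 nM; 0% = DMSO with dimerizer and 100% = rapamycin at 8.4 µM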
AHR act: AHR activators, primary screen, cell-based, luminescence, luciferase reporter, human | Aryl hydrocarbon receptor (Homo sapiens), P35869 | AHR-responsive luciferase reporter cells | activation, % at 5 µM | 320,000 compounds, 2.5% hits; in the data active = activation above about 47%;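 also: 0% = vehicle wells and 100% = reference agonist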
Mdm2 ligase inh: MDM2-luciferase reporter signal enhancers, primary screen, MDM2 E3 ligase inhibitor project, cell-based, luminescence, 1536-well; AID 1230, 2008; E3 ubiquitin-protein ligase Mdm2 (Homo sapiens), Q00987; 210,000 compounds, 0.11% hits; cell-based MDM2 ubiquitination luciferase reporter, 2 h; 0 = plate control, 100 = twice control, blank-subtracted; signal enhancement, % at 5 µM;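 active = signal enhancement of 30% or more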;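 also: luminescence tracks abundance of the self-degrading MDM2-luciferase fusion protein; higher signal means inhibition of MDM2 E3 ligase activity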
Target sequence (Q00987 whole entry, looked up, the tested form may be a part): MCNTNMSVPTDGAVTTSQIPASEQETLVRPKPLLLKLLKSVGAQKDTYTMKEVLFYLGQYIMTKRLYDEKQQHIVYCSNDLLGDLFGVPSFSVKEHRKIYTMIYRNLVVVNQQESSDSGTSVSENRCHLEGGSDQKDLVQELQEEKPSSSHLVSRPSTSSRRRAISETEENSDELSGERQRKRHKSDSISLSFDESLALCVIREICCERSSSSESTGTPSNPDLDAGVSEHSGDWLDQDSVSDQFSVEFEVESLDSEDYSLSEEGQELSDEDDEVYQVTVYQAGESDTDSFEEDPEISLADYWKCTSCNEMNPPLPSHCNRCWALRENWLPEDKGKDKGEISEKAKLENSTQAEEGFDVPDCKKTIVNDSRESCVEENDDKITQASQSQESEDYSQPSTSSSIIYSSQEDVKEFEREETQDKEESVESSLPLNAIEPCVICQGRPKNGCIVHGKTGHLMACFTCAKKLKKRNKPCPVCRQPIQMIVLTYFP
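Test system: stable mammalian line carrying autodegrading MDM2–luciferase fusion reporter; quantity: 2000 cells in each well; times: 4 h cell settling then 2 h compound exposure, 37 °C; detection: luminescence with SteadyLite reagent, 15 min at room temperature; evaluation: percent signal gain over controls, blank-subtracted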
AHR act cf: AHR activators, confirmation, cell-based, luminescence, luciferase reporter, human; shares compounds with AHR act; human cells, AHR-responsive luciferase reporter; activation, % at 9 µM; 2,300 compounds, 87% hits; in the data active = activation above about 49%;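 also: HepG2 hepatoma cells carrying a DRE-driven firefly luciferase reporter; 0% = vehicle wells and 100% = reference agonist wells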
PXR act counter: human PXR activators, counter-screen for AHR activator project, cell-based, luciferase luminescence | shares compounds with AHR act | cell-based PXR reporter | activation, % at 11.6 µM | 2,300 compounds, 88% hits | AID 434939, 2010; in the data active = activation above about 11%;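 also: human hepatoma DPX-2 cells expressing full-length human PXR; 0% = DMSO and 100% = reference agonist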
The depositor's hits bear a star; · = no result shown. Rows were chosen to be rich in hits. Some 4.5% of all compounds tested hit in one or more screens of this group.

SMILES	NF-kB neuron act	APP 5'UTR act	STAT1 act	PERK inhibitor	AHR act	Mdm2 ligase inh	AHR act cf	PXR act counter
CCC(=O)Nc1nc(N)n(-c2ccccc2)n1	1.15	5.4	89.4	1.2	4.3	-15.1	·	·
Cc1ccc(N(C(=O)c2snc(C(N)=O)c2N)C(C(=O)NCC2CCCO2)c2ccc(C)o2)c(C)c1 (stereo unspecified)	·	·	·	·	6.4	·	·	·
Clc1ccccc1N=C1NN=C(c2cccs2)CS1	4.29*	183.0*	143.0*	0.8	139.3*	-8.0	130.1*	35.9*
CCOc1ncccc1C(=O)Nc1nnc(C2CC2)s1	0.98	0.1	107.4	0.6	103.8*	3.9	95.0*	35.8*
O=C(Nc1ccc2c(c1)OCCO2)c1cc2sccc2n1Cc1ccccc1	1.02	30.3	110.8	-0.1	26.4	-15.8	·	·
CC(C)C(=O)Nc1cccc(C(=O)Nc2ccc(S(=O)(=O)N3CCOCC3)cc2)c1	·	·	·	·	-0.8	·	·	·
O=[N+]([O-])c1ccc(Cl)cc1CNc1ccc(F)c(F)c1	0.99	4.6	95.6	0.4	106.4*	3.1	80.0*	20.0*
CCOc1ccc(CCNC(=O)Cn2nc(C)n3cccc3c2=O)cc1OCC	·	·	·	·	1.1	·	·	·
CCc1nnc(NC(=O)/C=C/c2ccco2)s1	2.12	43.9	123.4	-0.1	93.3*	-7.9	59.4*	57.7*
CCCN1C(=O)c2cc(C(=O)Nc3ccc(OC)cc3OC)ccc2C1Nc1ccc(OC)cc1OC (stereo unspecified)	0.56	9.1	97.0	0.8	107.3*	·	79.0*	64.4*
O=C(NCc1cccnc1)c1cnc2sccn2c1=O	1.06	-13.6	116.5	0.6	80.9*	-14.2	39.7	4.1
CC(C)OP(=O)(OC(C)C)/C(C=O)=N\Nc1ccc([N+](=O)[O-])cc1	·	·	·	-1.4	2.9	-16.3	·	·
CCCC(C)NNC(=O)c1cc2ccccc2[nH]1 (stereo unspecified)	1.1	7.2	103.6	1.4	18.4	6.3	·	·
CN=c1sc(C(=O)Nc2cccc(Cl)c2)cc(=O)n1C	1.11	-0.6	93.3	-0.9	3.3	-7.8	·	·
O=C(CSc1nc2ccccc2c(=O)[nH]1)Nc1ccc(S(=O)(=O)N2CCCC2)cc1	0.9	4.0	94.0	-0.3	3.4	-11.0	·	·
O=C(N=Nc1c(O)[nH]c2ccccc12)c1ccc2c(c1)OCO2	2.3	105.8	69.1	1.5	95.0*	-43.0	65.3*	20.7*
COc1ccc(NC(=S)N(CCc2c(C)[nH]c3ccc(C)cc23)Cc2ccco2)cc1	0.88	7.1	95.2	-1.3	100.5*	·	84.3*	110.6*
CCC(C)Nc1nc2c(c(=O)n(C)c(=O)n2C)n1C (stereo unspecified)	·	·	·	1.9	6.2	-3.6	·	·
COc1ccccc1/C=C/CN1CCC(Oc2cc(C(=O)NC3CC3)ccc2OC)CC1	·	·	·	·	5.5	·	·	·
COc1ccc(-c2cc(C(F)(F)F)nc(-n3ccnc3C)n2)cc1	0.85	3.2	93.5	1.2	46.3	-8.3	·	·
COc1cc2[nH]c(C(=O)N(C)Cc3ccccc3)cc2c(OC)c1OC	·	·	·	·	6.5	·	·	·
CN(C(=O)/C=C/c1ccccc1)C1CCCCC1	·	·	·	·	4.4	·	·	·
Cc1cnc(NC(=O)c2c(Cl)cnn2C)s1	·	·	·	·	88.2*	·	93.0*	·
COc1ccc(/C=C/C(=O)NC(=S)NNC(=O)c2cccs2)cc1	0.92	-8.4	105.3	0.1	93.8*	1.5	36.2	5.3
CC(OC(=O)c1ccc2c(c1)OCCO2)C(=O)c1ccccc1 (stereo unspecified)	·	·	·	·	5.4	·	·	·
SMILES	NF-kB neuron act	APP 5'UTR act	STAT1 act	PERK inhibitor	AHR act	Mdm2 ligase inh	AHR act cf	PXR act counter
CCOC(=O)CSc1c(-c2ccc(Cl)cc2)[nH]c2ccccc12	1.1	-8.4	89.6	-0.1	92.6*	-14.9	60.9*	9.2
COc1ccccc1N(CC(=O)Nc1ccc2c(c1)OCO2)S(=O)(=O)c1ccccc1	0.71	5.1	108.5	-0.8	98.4*	-12.8	96.7*	186.8*
O=C(Nc1ccccc1N1CCCC1)c1ccc([N+](=O)[O-])cc1Cl	1.02	9.9	100.2	0.7	91.3*	1.8	87.0*	212.2*
CCn1cc(Br)c(C(=O)Nc2ccc(F)cc2F)n1	·	·	·	-0.6	99.3*	-17.4	130.2*	13.2*
CCOc1ccc(Nc2nc(-c3cccnc3)cs2)cc1	·	·	·	·	114.6*	·	180.9*	14.2*
Cc1c(C(=O)Nc2nnc(C3CC3)s2)oc2ccccc12	·	·	·	·	110.9*	·	136.2*	55.1*
COc1ccc2cc(-c3csc(-c4cccnc4)n3)ccc2c1	2.62	6.1	124.5	0.9	2.2	-18.8	·	·
Cc1ccccc1OCC(=O)N/N=C/c1ccccn1	0.95	9.5	106.4	0.4	80.8*	-22.8	29.0	9.3
COC(=O)c1sc(NC(=O)COc2ccccc2)nc1C	2.12	29.8	123.7	0.7	7.1	-8.3	·	·
Cc1cc(C)c2c3c(cn2n1)c(=O)n(C)c(=O)n3C	·	4.6	104.7	1.0	5.1	·	·	·
O=C1COc2ccc(S(=O)(=O)Nc3ccc4c(c3)OCO4)cc2N1	1.06	-11.7	93.1	-0.5	3.2	-14.9	·	·
O=C(/C=C/c1ccccc1)Nc1nc(-c2ccncc2)cs1	0.72	2.3	117.0	-0.5	-7.3	-17.4	·	·
O=C(Nc1ccc(C(=O)N2CCN(c3ccccc3)CC2)cc1)C1=CSCCO1	·	·	·	·	1.6	·	·	·
Cc1ccc(-n2nnnc2-c2cnoc2-c2cccc(F)c2)cc1	1.36	1.9	91.3	0.9	0.5	-8.5	·	·
O=C(Nc1nccs1)c1ccc(Br)s1	·	·	·	·	12.0	·	·	·
CCOC(=O)c1ccc(NC(=O)N2CCc3ccccc3C2)cc1	·	·	·	·	3.9	·	·	·
Cc1ccc2[nH]c3c(=O)n4c(nc3c2c1)SCC4	1.17	1.7	88.4	0.7	123.2*	-11.0	149.9*	31.2*
CN1C(=O)/C(=C/c2ccccc2OCc2ccccc2F)NC1=S	1.12	-3.9	94.8	0.7	93.3*	-14.2	78.5*	85.0*
Cc1nnc(Nc2ccccn2)c2ccccc12	1.18	1.9	98.3	-0.2	147.7*	5.2	142.7*	57.7*
COc1ccc2nnc(-c3ccc(C(F)(F)F)cc3)n2n1	·	·	·	0.1	81.4*	·	105.2*	18.1*
COc1cc2cnc(-c3ccccc3)cc2cc1OC	·	·	·	·	113.9*	·	122.2*	14.3*
CCOC(=O)C1CCCN(S(=O)(=O)CCNC(=O)c2ccc(F)cc2)C1 (stereo unspecified)	·	·	·	·	3.2	·	·	·
